For test [1], the system named is WDR5 / MBP-LANAΔ33–888 interaction. As to the kind of experiment: Co-precipitation of WDR5 with MBP-LANAΔ33–888. In kind it is binding. Particulars: co-precipitation with MBP-LANAΔ33–888, Coomassie blue detection.
For test [2], the system named is WDR5 WIN binding pocket / MLL1-WDR5 interaction. Particulars: cited from earlier work.
In test [3] the test system is WDR5 in LANA/MLL1 complex. Kind of test: Co-precipitation of ASH2L, RbBP5, WDR5 or MLL1-SET with MBP-LANAΔ33–888. In kind it is binding. Conditions: co-precipitation with MBP-LANAΔ33–888, immunoblot. In general terms: In western blotting, separated proteins are transferred to a membrane and probed.
A further test has as its system WDR5. As to the kind of experiment: Co-IP of GFP-LANA regions with Flag-WDR5. Conditions: co-IP after expression in 293T cells, anti-Flag. In kind it is binding. The essentials: (§1)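 Incubated overnight at 4°C with anti-Flag M2 (2 μg) agarose beads. Beads washed 3–6 times in lysis buffer and eluted in SDS buffer. Proteins resolved by SDS-PAGE and detected by western blot.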

The next test has as its system MLL1. As to the kind of experiment: Co-IP of GFP-LANA regions with MLL1. In kind it is binding. Particulars: co-IP after expression in 293T cells, anti-Flag. The essentials:
as §1

Where a SMILES comes first, the peptide text is derived from it. Bridges are numbered along the chain shown (N, C = ends). [ ]: non-standard residue; d: D form. The star is where a group is joined. d(αMeK) = C[C@@](N)(CCCCN)C(=O)O; dPhg = N[C@@H](C(=O)O)c1ccccc1; Isobutyryl = CC(C)C(=O)*; Abu = CC[C@H](N)C(=O)O

In the case of `CC[C@@H]1NC(=O)[C@H](CCCN=C(N)N)NC(=O)[C@](C)(NC(=O)C(C)C)CCCCNC(=O)[C@@H](c2ccccc2)NC1=O` [MM-401] (Isobutyryl-[d(αMeK)]R[Abu][dPhg]; lactam 1-C), the “effect on WDR5-LANA interaction” value in test [1] is “blocked the interaction of WDR5 with LANA”. For the same molecule, in test [2], the MLL1-WDR5 interaction inhibition entry is “occupies the WDR5 WIN binding pocket and thereby inhibits MLL1-WDR5 interaction”. Besides, the “exclusion of WDR5 from LANA/MLL1 complex” value in test [3] was “excluded nearly all WDR5 from the LANA/MLL1 complex”.

B1: LANA 779–1049: GFP-LANA fragment 779–1049 (protein)
chain: QEQELEEQEQELEEQEQELEEQEQELEEQEQELEEQEQELEEQEQELEEQEQELEEQEQELEEQEVEEQEQEVEEQEQEQEEQELEEVEEQEQEQEEQEEQELEEVEEQEEQELEEVEEQEEQELEEVEEQEQQELEEVEEQEQQGVEQQEQETVEEPIILHGSSSEDEMEVDYPVVSTHEQIASSPPGDNTPDDDPQPGPSREYRYVLRTSPPHRPGVRMRRVPVTHPKKPHPRYQQPPVPYRQIDDCPAKARPQHIFYRRFLGKDGRRD
modifications: left off: GFP, end not stated, kept
On to B1, for which, in the test on WDR5, the “interaction with WDR5” value is on record as “interacted with LANA 779–1049”. Besides, in the test on MLL1, the “interaction with MLL1” value is reported as “did not”.

The record behind these values is PMC8682764 (Nucleic Acids Research, 2021).
